Screens: PubChem, several laboratories
AHR act: human AHR activation; AID 2796; P35869; 2.5% of 320,000 active; AHR-responsive luciferase reporter cells, luminescence; activation, % at 5 µM; in the data active = activation above about 47%;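 note: 0% = vehicle wells and 100% = reference agonist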
Yeast superoxide: yeast age-related superoxide inhibition as caloric restriction mimetic; superoxide response (% of plate mean), % at 10 µM; 0.18% of 330,000 active; S. cerevisiae aged cells, superoxide DHE fluorescence; active compounds read low;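 active = superoxide response under a set limit, about three screen SD below normal, cut at about 65% in these data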;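 note: yeast aged for seven days with compound at 30 °C before DHE staining; 100% = average MFI of all compound-treated wells on the plate with controls excluded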
Lipid droplet: hepatic lipid droplet formation modulation | 0.4% of 240,000 active | AML12 mouse hepatocytes, oleate lipid droplets, BODIPY imaging | inhibition, % at 6.5 µM;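 active = lipid droplet intensity inhibited by at least 50%, with more than 500 cells counted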
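Material: mouse AML12 hepatocyte cell line, fixed after treatment; Timing: compound with oleate, overnight; Technique: high-content imaging of BODIPY-stained droplets and DAPI nuclei; Probe or stimulus: oleate, 100 µM final; Dosing: compound at 6.5 µM only.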
SR-BI uptake up: SR-BI HDL lipid transfer activation; CHO ldlA[mSR-BI] cells, DiI-HDL uptake fluorescence, 3 h; 100 = double the neutral-control signal; activation, % at 12.5 µM; 0.096% of 320,000 active;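 active = mean replicate activation of at least 60% and every replicate at or above 60%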;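 note: 0% = median plate neutral-control signal and 100% = twice that signal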
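Material: SR-BI-overexpressing, LDLR-lacking CHO cells | Dosing: Single compound concentration, delivered by pin transfer | Probe or stimulus: Labelled HDL, 10 µg/mL | Signal: Bottom-read cell fluorescence after medium removal, ex 550/em 595 nm | Schedule: 3 h, 37 °C | Evaluation: HDL uptake via cellular fluorescence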
SMARCA2 activ: activators of SMARCA2 function | MG213 cells, MMTV-luciferase reporter, dexamethasone, overnight | activation, % at 9.1 µM | 1% of 370,000 active | AID 652017; in the data active = activation above about 7.8%;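 note: 0% = vehicle wells and 100% = reference activator wells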
SR-BI DiI inh: inhibitors of mouse SR-BI mediated HDL lipid uptake. Q61009. inhibition, % at 12.5 µM. ldlA[mSR-BI] CHO cells, DiI-HDL uptake fluorescence, 3 h. 0.96% of 320,000 active;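 active = mean replicate inhibition of at least 70% and a set share of replicates each scoring 70 or more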;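 note: 0% = median of neutral control wells and 100% = median of positive control wells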
Target sequence (Q61009 whole entry, looked up): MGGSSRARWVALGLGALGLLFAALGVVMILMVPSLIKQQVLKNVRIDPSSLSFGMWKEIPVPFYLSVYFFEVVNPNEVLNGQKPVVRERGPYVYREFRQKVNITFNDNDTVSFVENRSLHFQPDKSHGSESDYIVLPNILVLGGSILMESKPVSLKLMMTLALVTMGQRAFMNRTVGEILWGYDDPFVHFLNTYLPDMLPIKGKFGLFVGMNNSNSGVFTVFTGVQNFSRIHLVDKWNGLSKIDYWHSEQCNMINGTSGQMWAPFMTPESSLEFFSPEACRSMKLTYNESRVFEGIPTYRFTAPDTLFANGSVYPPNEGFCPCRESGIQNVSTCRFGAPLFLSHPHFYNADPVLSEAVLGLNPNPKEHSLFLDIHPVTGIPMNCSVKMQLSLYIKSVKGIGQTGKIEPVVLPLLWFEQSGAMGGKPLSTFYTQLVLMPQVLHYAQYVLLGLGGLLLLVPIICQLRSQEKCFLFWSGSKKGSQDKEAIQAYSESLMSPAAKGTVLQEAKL
Numbers without * were called inactive; · = not tested or not shown. Shown are actives, neighbours in structure and some others; about 4.3% of the full set was active somewhere.

SMILES	AHR act	Yeast superoxide	Lipid droplet	SR-BI uptake up	SMARCA2 activ	SR-BI DiI inh
OCCc1c[nH]c2ccccc12	-1	97	-2	2	-1	-2
COc1c(CC=C(C)C)cc(C2CC(=O)c3c(O)cc(O)cc3O2)cc1CC=C(C)C (configuration not stated)	1	88	16	-42	2	42
COC(=O)c1ccc(=O)c2nc3/c(=C/O)c(O)cc(=O)c3[nH]c12	1	45*	9	-16	-3	16
Fc1ccc2cc(-c3ccccc3F)ncc2c1	76*	110	·	-4	1	4
O=[N+]([O-])c1ccc(O)c(/C=N/Nc2nc3ccccc3[nH]2)c1	57*	99	-3	-87	-4	87*
Cc1cccc(NC(=O)c2cc(-c3cccnc3)nc3c(C)cccc23)n1	12	98	-2	-70	2	70
COC(=O)c1[nH]c2cc(C)ccc2c1NC(=O)CN1CCN(c2ccccc2OC)CC1	39	107	3	-76	-2	76*
COc1ccccc1NC(=O)CSc1c2c(nc3ccccc13)CCC2	47*	89	-10	-13	-2	13
COc1cc(OC)c(OC)cc1CNc1cc(C)ccc1OC	3	96	·	-72	-4	72*
O=C(OCc1cn(Cc2ccccc2F)nn1)N1CCCC1	·	·	·	·	-2	·
C[C@@H]1C[C@H](O)CCCCCC(=O)Cc2cc(O)cc(O)c2C(=O)O1	·	·	·	·	2	·
O=C(NNc1nc(-c2ccc(Cl)cc2)cs1)c1ccco1	43	88	-6	17	-3	-17
Cc1ccc(-c2[nH]ncc2/C=N/n2c(COc3ccccc3C)nc3ccccc3c2=O)cc1	25	96	-16	11	2	-11
CC(C)(C)NC(=O)CSc1ncccc1-c1nc2ccccc2[nH]1	14	103	1	5	-2	-5
COC(=O)C(Cc1ccc(O)cc1)NS(=O)(=O)Cc1ccccc1 (configuration not stated)	·	·	·	·	-2	·
Cc1cc2nc(-c3cccnc3SCC(=O)NC3CC3)[nH]c2cc1C	55*	105	1	·	0	·
COc1cccc(N2CCN(c3ncnc4c3[nH]c3ccc(F)cc34)CC2C)c1 (configuration not stated)	3	102	·	-72	-10	72*
CC(C)CC(NC(=O)OCc1ccccc1)C(=O)NCC(=O)NCC(=O)OCc1ccccc1 (configuration not stated)	·	·	·	·	-2	·
COc1cc(NC(=O)c2c(OC)cccc2OC)ccc1NC(=O)c1cc2ccccc2o1	72*	108	0	-41	3	41
CCOc1ccc(-c2csc(NC(=O)c3cccc(N4C(=O)CCC4=O)c3)n2)cc1	-2	100	-18	-90	1	90*
C(=N\Nc1nc2ccccc2s1)/c1ccccn1	27	97	-42	·	-8	·
CCCOc1ccc(NC(=O)C2CC(=O)N/C(=N/N=C(C)/C=C/c3ccc(N(C)C)cc3)S2)cc1 (configuration not stated)	9	84	1	-82	9.3*	82*
COc1cc(NC(=O)c2ccc(Cl)cc2)c(OC)cc1Cl	60*	87	1	-74	-1	74*
O=C(NCc1ccccc1)OCCN1C(=O)CCC12CCCCC2	·	·	·	·	1	·
O=C(OCc1cn(Cc2ccccc2C(F)(F)F)nn1)N1CCOCC1	·	·	·	·	1	·
SMILES	AHR act	Yeast superoxide	Lipid droplet	SR-BI uptake up	SMARCA2 activ	SR-BI DiI inh
COc1ccc(/C=C2\CC3(OC(=O)c4cccc(F)c4)CCCN2C3)cc1 (configuration not stated)	·	·	·	·	-3	·
Cc1ccccc1Nc1nc(Nc2ccccc2C)nc(SC2=NCCS2)n1	5	72	22	-27	-3	27
O=C(CNc1cccc2ccccc12)N/N=C/c1ccc([N+](=O)[O-])o1	65*	137	-23	7	-2	-7
Cc1ccc(Nc2nc(C3CC3)cs2)cc1	·	·	37	·	·	·
CCOc1ccc(C(=O)Nc2ccc(N3CCN(C)CC3)cc2)cc1Br	57*	105	·	·	7	·
O=C(Nc1ccccc1)Nc1ccc2ocnc2c1	1	100	·	8	0	-8
Cn1c(NC(=O)c2ccccc2)nc(Cc2ccccc2)c1-c1ccccc1	·	·	·	·	-4	·
CN(C)CCNc1ccc(-c2nn(C)c(=O)c3ccccc23)cc1[N+](=O)[O-]	5	106	10	-3	-1	3
CC(=O)c1ccc(C(=O)N2CCC(CO)(Cc3cccc(C(F)(F)F)c3)CC2)cc1	2	121	-5	-63	-7	63
O=C(Nc1ccncc1)c1cc(-c2ccc(Cl)cc2)nc2ccccc12	·	·	·	·	-3	·
O=C1NC2(Nc3ccccc31)C(=O)Nc1ccccc12 (configuration not stated)	51*	94	21	6	-1	-6
CCCC(=O)N1CCC(NS(=O)(=O)c2ccc3c(c2)CCN3C(C)=O)CC1	·	·	·	·	-6	·
O=C(Nc1ccccc1)c1nc[nH]c1C(=O)NCCNC(=O)c1[nH]cnc1C(=O)Nc1ccccc1	76*	108	·	15	-1	-9
O=C(Cc1c[nH]c2ccccc12)Nc1nc2ccccc2[nH]1	91*	100	·	20	3	-20
COC(=O)C1CCN(C(=O)CCn2nnc(-c3cccs3)n2)CC1	·	·	·	·	-7	·
Cc1ccc(OCC(=O)NNC(=O)c2cc3ccccc3o2)cc1	6	108	·	5	4	-5
COc1cc(C(=O)Nc2cccc(-n3cnnn3)c2)cc(OC)c1OC	6	82	-30	-77	2	77*
COc1ccc(-c2nn(C)c(=O)c3ccccc23)cc1NC(=O)COc1ccc(C)cc1	10	97	·	-92	-3	92*
CN=C(Nc1cccnc1)c1cccc(C(F)(F)F)c1	3	93	·	-8	2	8
CCOC(=O)c1ccc(S(=O)(=O)N2CCC(C(=O)OCC)CC2)cc1	-3	91	·	11	-1	-11
Cc1c(C)n(Cc2ccc(-c3ccccc3C(=O)O)cc2)c2ccc(C(=O)N[C@@H](C)c3ccc(Br)cc3)cc12	·	·	·	·	0	·
COc1ccc(NC(=O)NCCCN2CCN(c3ccc(F)cc3)CC2)cc1OC	·	·	·	·	-5	·
O=C(NCC1CCCO1)c1ccc(Cl)c(S(=O)(=O)N2CCOCC2)c1 (configuration not stated)	-1	118	-1	·	-2	·
COc1ccccc1NC(=O)COc1ccc(Br)cc1CO	-10	111	16	-1	1	1
C[n+]1c2n(c3ccccc31)N=C(c1ccc(-c3ccccc3)cc1)CS2	53*	111	-33	-13	-10	13
CCN(CC)C(=O)CSc1nc2c(c(-c3cccnc3)c1C#N)CCCC2	67*	114	19	3	3	-3
O=[N+]([O-])c1ccccc1/C=N/Nc1nc(N2CCCC2)nc(N2CCCC2)n1	51*	113	3	-54	-6	54
COc1ccc(C(=O)C2(C(=O)NCCO)CC(c3ccccn3)=NO2)cc1 (configuration not stated)	·	·	·	·	4	·
